In ChEMBL document CHEMBL5338811, “Computational Design, Synthesis, and Biological Evaluation of Diimidazole Analogues Endowed with Dual PCSK9/HMG-CoAR-Inhibiting Activity” (J Med Chem, 2023):
Activity calls are given as the source filed them.

Key:
[1] = Metabolic stability in human liver microsomes assessed as clearance per mg protein at 5 uM preincubated for 10 mins followed by UDPGA addition and measured upto 60 mins by LC-MS/MS analysis; assay type: ADME, Microsome; details: time < 70 min, read-out: CLH
Outline: (§1)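 Compound at 5 μM final, in duplicate, from a 1 mM DMSO solution. Pre-incubated 10 min at 37 °C with human or mouse liver microsomes (0.5 mg/mL) in 50 mM potassium phosphate pH 7.4 with 3 mM MgCl2. The reaction was started with an NADPH-regenerating mix plus UDPGA. Samples taken at 0–60 min were quenched in ACN and analysed by LC–MS/MS. A no-cofactor control was included; 7-ethoxycoumarin and 7-hydroxycoumarin served as references.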

[2] = Metabolic stability in mouse liver microsomes assessed as clearance per mg protein at 5 uM preincubated for 10 mins followed by UDPGA addition and measured upto 60 mins by LC-MS/MS analysis; assay type: ADME, Microsome; details: time < 70 min, read-out: CLH; outline: as §1
[3] = tested on: HepG2; assay: Cytotoxicity against human HepG2 cells assessed as reduction in cell viability upto 10 uM after 48 hrs by MTT assay; assay type: toxicity, cell-based; details: hepg2, 48 h
Outline: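 HepG2 cells treated 48 h with compound at 0.1–10,000 nM; viability read by MTT versus untreated control cells. Mean ± SD of three experiments run in triplicate.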

[4] = Induction of LDLR expression in human HepG2 cells membrane in presence of 10 nM PCSK9 (reference value: 39.71 +/- 2.05%); assay type: functional
[5] = Induction of LDL uptake in human HepG2 cells incubated for 2 hrs in presence of 10 nM PCSK9 by fluorescent plate reader analysis (reference value: 51.69 +/- 15.30 %); assay type: functional
[6] = Induction of LDLR expression in human HepG2 cells membrane in presence of 1 nM PCSK9 (reference value: 39.71 +/- 2.05%); assay type: functional
[7] = Induction of LDL uptake in human HepG2 cells incubated for 2 hrs in presence of 1 nM PCSK9 by fluorescent plate reader analysis (reference value: 51.69 +/- 15.30 %); assay type: functional
[8] = molecular target: Proprotein convertase subtilisin/kexin type 9 (Homo sapiens) (UniProt Q8NBP7); assay: Inhibition of PCSK9 mediated epinephrine induced platelet aggregation in human platelet rich plasma assessed as prevention of lag time reduction at 10 nM preincubated for 15 mins followed by PRP addition by light transmission aggregometry assay
Outline: (§2)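 PRP from healthy donors (n = 5), prepared by centrifuging whole blood 10 min at 100g at room temperature without brakes. Recombinant PCSK9 (5 μg/mL) preincubated with compound for 15 min at room temperature, then added to PRP for 2 min at 37 °C. Aggregation triggered by subthreshold epinephrine (0.16 μM) and followed by light transmission aggregometry. Lag time and area under the curve were scored.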

[9] = molecular target: Proprotein convertase subtilisin/kexin type 9 (Homo sapiens) (UniProt Q8NBP7); assay: Inhibition of PCSK9 mediated epinephrine induced platelet aggregation in human platelet rich plasma assessed as prevention of AUC increase at 10 nM preincubated for 15 mins followed by PRP addition by light transmission aggregometry assay; outline: as §2

Sequence of Proprotein convertase subtilisin/kexin type 9 (Homo sapiens) (Q8NBP7 31-152 limits assumed): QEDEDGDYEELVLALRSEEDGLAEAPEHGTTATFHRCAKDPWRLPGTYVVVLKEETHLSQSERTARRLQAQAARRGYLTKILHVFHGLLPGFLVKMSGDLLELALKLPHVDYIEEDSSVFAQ
Sequence of Proprotein convertase subtilisin/kexin type 9 (Homo sapiens) (Q8NBP7 153-692 limits assumed): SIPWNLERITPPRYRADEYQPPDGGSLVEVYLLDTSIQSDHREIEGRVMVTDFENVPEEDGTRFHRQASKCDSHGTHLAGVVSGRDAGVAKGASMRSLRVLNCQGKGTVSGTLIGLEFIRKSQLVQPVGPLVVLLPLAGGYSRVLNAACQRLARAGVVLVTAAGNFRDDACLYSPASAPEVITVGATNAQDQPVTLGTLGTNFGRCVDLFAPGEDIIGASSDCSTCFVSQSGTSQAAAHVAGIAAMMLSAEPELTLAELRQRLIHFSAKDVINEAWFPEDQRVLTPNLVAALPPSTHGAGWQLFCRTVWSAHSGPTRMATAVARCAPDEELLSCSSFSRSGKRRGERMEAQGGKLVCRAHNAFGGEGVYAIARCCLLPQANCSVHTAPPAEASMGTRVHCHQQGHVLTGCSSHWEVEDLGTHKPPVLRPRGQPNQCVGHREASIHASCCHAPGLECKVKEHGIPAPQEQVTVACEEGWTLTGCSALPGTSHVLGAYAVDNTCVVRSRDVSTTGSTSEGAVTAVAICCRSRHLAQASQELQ

| SMILES | microsomal CLint at 5 µM [1] [µL/min/mg] | microsomal CLint at 5 µM [2] [µL/min/mg] | Activity [3] | other results |
| --- | --- | --- | --- | --- |
| O=c1ccc2ccc(O)cc2o1 [UMBELLIFERONE] | 390 | 533 | – | – |
| C#Cc1ncc(-c2ncc(-c3ccc4ccccc4c3)n2CCCC(C)(C)C)n1CCCCCNC | – | – | Non-Toxic | Activity [4]: 91.1%; Activity [5]: 81.87% |
| CCOc1ccc2ccc(=O)oc2c1 [ETHOXYCOUMARIN] | 46.1 | 291 | – | – |
| CNCCCCCn1c(-c2ncc(-c3ccc4ccccc4c3)n2CCCC(C)(C)C)cnc1I | – | – | Non-Toxic | Activity [6]: 101.1%; Activity [7]: 103.47%; inhibition [8]: Active; inhibition [9]: Active |
